Laboratory results from ChEMBL document CHEMBL1140069, “In vitro antifungal activity of polyfunctionalized 2-(hetero)arylquinolines prepared through imino Diels-Alder reactions” (2008).

Legend:
Type in all cases: functional
[1] = test system: Pichia kudriavzevii; experiment: Antimicrobial activity against Candida krusei C117 isolate at 25 ug/ml after 24 hrs
In short: (§1)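 Percent growth inhibition in 96-well microplates. Compound stocks in DMSO (≤2%) were diluted in RPMI-1640 to final 100–6.25 µg/mL, and 100 µL inoculum was added (final 200 µL). Controls were a growth well (inoculum with matching DMSO, no compound) and a sterility well (no inoculum). Inhibition was calculated against growth and sterility wells.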

[2] = test system: Candida albicans; experiment: Antimicrobial activity against Candida albicans C129 isolate at 12.5 ug/ml after 24 hrs
In short: (§2)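 Growth-inhibition microplate test. Strains are grown on Sabouraud-chloramphenicol agar for 48 h at 30 °C, and inoculum is added to RPMI-1640 containing compound at a final 100–6.25, with DMSO ≤2%. Each strain has a growth control (same DMSO, no compound) and a sterility control.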

[3] = test system: Candida tropicalis; experiment: Antimicrobial activity against Candida tropicalis C131 isolate at 6.25 ug/ml after 24 hrs; in short: as §1
[4] = test system: Nakaseomyces glabratus; experiment: Antimicrobial activity against Candida glabrata C115 isolate at 50 ug/ml after 24 hrs; in short: as §1
[5] = test system: Candida tropicalis; experiment: Antimicrobial activity against Candida tropicalis C131 isolate at 100 ug/ml after 24 hrs; in short: as §1
[6] = test system: Candida albicans; experiment: Antimicrobial activity against Candida albicans C126 isolate at 25 ug/ml after 24 hrs; in short: as §2
[7] = test system: Nakaseomyces glabratus; experiment: Antimicrobial activity against Candida glabrata C115 isolate at 25 ug/ml after 24 hrs; in short: as §1
[8] = test system: Pichia kudriavzevii; experiment: Antimicrobial activity against Candida krusei C117 isolate at 100 ug/ml after 24 hrs; in short: as §1
[9] = test system: Nakaseomyces glabratus; experiment: Antimicrobial activity against Candida glabrata C115 isolate at 6.25 ug/ml after 24 hrs; in short: as §1
[10] = test system: Candida albicans; experiment: Antimicrobial activity against Candida albicans C128 isolate at 12.5 ug/ml after 24 hrs; in short: as §2
[11] = test system: Candida albicans; experiment: Antimicrobial activity against Candida albicans C130 isolate at 50 ug/ml after 24 hrs; in short: as §2
[12] = test system: Pichia kudriavzevii; experiment: Antimicrobial activity against Candida krusei C117 isolate at 50 ug/ml after 24 hrs; in short: as §1
[13] = test system: Candida albicans; experiment: Antimicrobial activity against Candida albicans C127 isolate at 25 ug/ml after 24 hrs; details: C127, 24 h; in short: as §2
[14] = test system: Candida albicans; experiment: Antimicrobial activity against Candida albicans C127 isolate at 6.25 ug/ml after 24 hrs; details: C127, 24 h; in short: as §2
[15] = test system: Candida albicans; experiment: Antimicrobial activity against Candida albicans C127 isolate at 100 ug/ml after 24 hrs; details: C127, 24 h; in short: as §2
[16] = test system: Nakaseomyces glabratus; experiment: Antimicrobial activity against Candida glabrata C115 isolate at 12.5 ug/ml after 24 hrs; in short: as §2
[17] = test system: Candida albicans; experiment: Antimicrobial activity against Candida albicans C130 isolate at 12.5 ug/ml after 24 hrs; in short: as §2
[18] = test system: Candida albicans; experiment: Antimicrobial activity against Candida albicans C127 isolate at 12.5 ug/ml after 24 hrs; details: C127, 24 h; in short: as §2
[19] = test system: Candida albicans; experiment: Antimicrobial activity against Candida albicans C126 isolate at 6.25 ug/ml after 24 hrs; in short: as §2
[20] = test system: Candida albicans; experiment: Antimicrobial activity against Candida albicans C130 isolate at 100 ug/ml after 24 hrs; in short: as §2
[21] = test system: Candida albicans; experiment: Antimicrobial activity against Candida albicans C129 isolate at 6.25 ug/ml after 24 hrs; in short: as §2
[22] = test system: Candida albicans; experiment: Antimicrobial activity against Candida albicans C126 isolate at 50 ug/ml after 24 hrs; in short: as §2
[23] = test system: Candida albicans; experiment: Antimicrobial activity against Candida albicans C128 isolate at 100 ug/ml after 24 hrs; in short: as §2
[24] = test system: Candida tropicalis; experiment: Antimicrobial activity against Candida tropicalis C131 isolate at 25 ug/ml after 24 hrs; in short: as §1
[25] = test system: Candida albicans; experiment: Antimicrobial activity against Candida albicans C130 isolate at 6.25 ug/ml after 24 hrs; in short: as §2
[26] = test system: Candida parapsilosis; experiment: Antimicrobial activity against Candida parapsilosis C124 isolate at 12.5 ug/ml after 24 hrs; details: Lodderomyces parapsilosis; in short: as §1
[27] = test system: Candida albicans; experiment: Antimicrobial activity against Candida albicans C126 isolate at 12.5 ug/ml after 24 hrs; in short: as §2
[28] = test system: Candida tropicalis; experiment: Antimicrobial activity against Candida tropicalis C131 isolate at 50 ug/ml after 24 hrs; in short: as §1

Compound | inhibition at 25 µg/mL [1] [%] | inhibition at 12.5 µg/mL [2] [%] | inhibition at 6.25 µg/mL [3] [%] | inhibition at 50 µg/mL [4] [%] | inhibition at 100 µg/mL [5] [%] | inhibition at 25 µg/mL [6] [%] | inhibition at 25 µg/mL [7] [%] | inhibition at 100 µg/mL [8] [%] | inhibition at 6.25 µg/mL [9] [%] | inhibition at 12.5 µg/mL [10] [%] | inhibition at 50 µg/mL [11] [%] | inhibition at 50 µg/mL [12] [%] | inhibition at 25 µg/mL [13] [%] | inhibition at 6.25 µg/mL [14] [%] | inhibition at 100 µg/mL [15] [%] | inhibition at 12.5 µg/mL [16] [%] | inhibition at 12.5 µg/mL [17] [%] | inhibition at 12.5 µg/mL [18] [%] | inhibition at 6.25 µg/mL [19] [%] | inhibition at 100 µg/mL [20] [%] | further results
c1ccc2nc(-c3ccncc3)ccc2c1 | 0 | 3 | 22 | 4 | 100 | 0 | 4 | 66 | 0 | 0 | 84 | 3 | 0 | 0 | 80 | 1 | 2 | 0 | 0 | 84 | inhibition at 6.25 µg/mL [21]: 0%; inhibition at 50 µg/mL [22]: 32%; inhibition at 100 µg/mL [23]: 88%; inhibition at 25 µg/mL [24]: 60%; inhibition at 6.25 µg/mL [25]: 0%; inhibition at 12.5 µg/mL [26]: 0%; inhibition at 12.5 µg/mL [27]: 0%; inhibition at 50 µg/mL [28]: 75%
Cc1cc(-c2ccncc2)nc2ccccc12 | 0 | 3 | 22 | 4 | 100 | 0 | 4 | 66 | 0 | 0 | 84 | 3 | 0 | 0 | 80 | 1 | 2 | 0 | 0 | 84 | inhibition at 6.25 µg/mL [21]: 0%; inhibition at 50 µg/mL [22]: 32%; inhibition at 100 µg/mL [23]: 88%; inhibition at 25 µg/mL [24]: 60%; inhibition at 6.25 µg/mL [25]: 0%; inhibition at 12.5 µg/mL [26]: 0%; inhibition at 12.5 µg/mL [27]: 0%; inhibition at 50 µg/mL [28]: 75%
